Where a SMILES comes first, the peptide text is derived from it. The star is where a group is joined. Biotin = O=C1N[C@H]2[C@H](CS[C@H]2CCCCC(=O)*)N1; AEEA = NCCOCCOCC(=O)O
Assays:
Assay type in all cases: binding
c-Src-acrylamide = c-Src-acrylamide (Gallus gallus, UniProt P00523); experiment: Thiol reaction with Src-acrylamide, LC-MS; conditions: 4 μM c-Src-acrylamide (crosslinker 2), 25 minutes, room temperature
How it was run: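 Recombinant c-Src (4 μM final) was pre-labelled with 20 μM crosslinker in PBS pH 8 (0.025% DMSO final) for 15 min without quench. It was then reacted with 2-methylbenzylmercaptan (50 μM-1 mM) or Cys-containing peptide (25-400 μM) to give a dose-response. Products were read by LC-ESI-MS (C4 column, deconvoluted spectra). Data are duplicate points (SEM), from three separate experiments.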

recombinant c-Src = conditions: crosslinker 2 (20 μM), HCT-15 lysate
How it was run: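 HCT-15 lysate diluted in reaction buffer to 2 mg/mL (500 μL), with MgCl2 and 4 pmol recombinant c-Src added. Crosslinker (20 μM) added for 10 min at room temperature, then biotinylated Cys peptide (5–40 μM final) for 25 min. Urea lysis buffer added, then streptavidin-agarose capture for 1 h at room temperature with shaking. Beads washed in 4M urea and boiled in reducing Laemmli buffer. Anti-Src western blot read by infrared imaging, giving % of a total-c-Src standard. Duplicates; two experiments.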

c-Src [1] = conditions: peptide 74 μM, 4 μM c-Src, 20 μM crosslinker 2; three hour time course; LC-MS
How it was run: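 c-Src (4 μM) in PBS pH 8 incubated with acrylate crosslinker (20 μM; DMSO 0.025% final) and biotinylated cysteine-containing quasi-substrate peptide (74 μM) over 3 h. Samples quenched with NaBH4 in cold MeOH and analysed by ESI LC-MS on a C4 column with deconvolution. Crosslinked product expressed as % of total c-Src.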

[2] = tested on: c-Src-imine (c-Src-1 complex); experiment: Thiol reaction with Src-imine
How it was run: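 c-Src (4 μM) pre-labelled 15 min with dialdehyde crosslinker (20 μM) in 25 mM HEPES pH 6.5, not quenched. Imine adduct then treated with 2-methylbenzylmercaptan (50 μM–1 mM) or Cys peptide (25–400 μM). Products analysed by ESI LC-MS with deconvolution. Duplicate points, representative of three experiments, error shown as SEM.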

c-Src [3] = conditions: no adenine mimetic; 20 μM crosslinker, 4 μM c-Src, 25 mM HEPES pH 6.5; NaBH4 quench; LC-MS

CC[C@H](C)[C@H](NC(=O)COCCOCCNC(=O)COCCOCCNC(=O)CCCC[C@@H]1SC[C@@H]2NC(=O)N[C@@H]21)C(=O)N[C@@H](CS)C(=O)NCC(=O)N[C@@H](CCC(=O)O)C(=O)N[C@@H](Cc1ccccc1)C(=O)N[C@@H](CCCNC(=N)N)C(=O)N[C@@H](CCCNC(=N)N)C(=O)N[C@@H](CCCNC(=N)N)C(N)=O [Cys-Srctide] ({Biotin-AEEA-AEEA}-ICGEFRRR-NH2; C-terminus assumed)
crosslinked product formation with Src-acrylamide adduct (c-Src-acrylamide): significant crosslinked product
c-Src captured at lowest peptide concentration (recombinant c-Src; 5 μM peptide, 25 minutes): roughly 1%
crosslinked product formation over time course (in words) (c-Src [1]): proceed to completion
overall yield of the reaction with dialdehyde crosslinker 1 ([2]; dialdehyde-based crosslinker (earlier strategy), LC/MS): below the limit of detection
crosslinked product formation with c-Src-1 complex ([2]; peptide concentrations exceeding 200 μM, 4 μM c-Src-imine, room temperature, LC-MS): no product formation was detected

Biotin-ZZRRADDCDDDD [Cys-CK2tide]
crosslinked product (percentage of total c-Src) (c-Src [1]): less than 10%

O=Cc1ccsc1C=O [thiophene dialdehyde]
product (adduct) formed with c-Src (c-Src [3]): almost undetectable

Biotin-ZZRPRTSCF [Cys-Aktide]
c-Src captured at lowest peptide concentration (in words) (recombinant c-Src; 5 μM peptide, 25 minutes): not captured at a detectable level
percentage of c-Src recovered vs negative control (recombinant c-Src; 40 μM peptide): significantly above the negative control
yield of c-Src compared with Cys-Srctide (recombinant c-Src; 25 minutes): less than that of Cys-Srctide
crosslinked product formation over time course (in words) (c-Src [1]): reacted more slowly than Cys-Srctide, and did not reach completion

Cc1ccccc1CS [2-methylbenzylmercaptan, reference compound]
crosslinked product formation with Src-acrylamide adduct (c-Src-acrylamide): much less efficient
product formation with c-Src-1 complex (Src-imine) ([2]; at high concentrations (50 μM-1 mM range), 4 μM c-Src-imine, 25 minutes, room temperature, LC-MS): significant product formation

Reference: paper PMC4627693 (Chemistry & biology, 2014)
